Compound activity from PubChem BioAssay.
Shown are actives, neighbours in structure and some others; about 2.3% of the full set was active somewhere.
TAAR1 antagonist = antagonists of human TAAR1. Q96RJ0. CHO RD-HGA16 TAAR1, Fluo-8 calcium fluorescence, antagonist. inhibition, % at 3 µM. 360,000 compounds, 1.5% hits;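 active = inhibition above a per-plate cutoff, the mean inhibition of test compounds on that plate plus 3 SD, cut at about 49% in these data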;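 note: 0% = DMSO plus EC80 beta-PEA response and 100% = DMSO alone without agonist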
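test system = CHO RD-HGA16 cells bearing hTAAR1 | replication = singlicate | controls = DMSO-only wells and EC80 β-PEA-stimulated wells | reagent = EC80 β-phenethylamine stimulus | read-out basis = percent inhibition of PEA-evoked calcium signal, max/basal emission ratio | schedule = seeding 17-24 h prior, 75-min 37 °C, 30-min RT dye loading | signal = kinetic Fluo-8 calcium fluorescence measurement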
OXTR ag = agonists of human oxytocin receptor; CHO-OTR cells, Fluo-8 calcium fluorescence; normalized: DMSO 0%, oxytocin 100%; activation, % at 3 µM; AID 2435; 320,000 compounds, 0.32% hits;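 active = activation above the mean of all tested compounds plus 3 SD, cutoff set per screening run, cut at about 20% in these data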;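 note: peak over basal fluorescence ratio from a 100 s FLIPR kinetic read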
Target sequence (P30559 whole entry, looked up): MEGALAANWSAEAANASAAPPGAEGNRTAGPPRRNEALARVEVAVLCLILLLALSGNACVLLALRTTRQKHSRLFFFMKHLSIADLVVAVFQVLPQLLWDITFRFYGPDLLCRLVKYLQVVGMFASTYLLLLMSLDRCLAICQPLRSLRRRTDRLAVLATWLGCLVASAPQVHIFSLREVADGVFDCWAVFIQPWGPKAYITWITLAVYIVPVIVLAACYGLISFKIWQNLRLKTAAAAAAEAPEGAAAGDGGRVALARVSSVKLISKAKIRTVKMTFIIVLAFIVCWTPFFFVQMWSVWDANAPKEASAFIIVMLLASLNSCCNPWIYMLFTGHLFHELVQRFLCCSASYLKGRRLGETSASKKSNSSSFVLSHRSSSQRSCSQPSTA
TAAR1 ag = human TAAR1 agonism | CHO RD-HGA16 TAAR1, Fluo-8 calcium fluorescence; vehicle wells 0%, saturating PEA agonist 100% | activation, % at 3 µM | 360,000 compounds, 0.99% hits;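 active = activation above the mean activation of all test compounds in the run plus 3 SD, cut at about 38% in these data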
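Assay system – CHO-derived RD-HGA16 cells with stable Gα16 and human TAAR1 · Compound dosing – one-point dosing at 3 µM (nominal) · Incubation – 17-24 h seeding, 75 min 37 °C dye, 30 min RT · Measured by – kinetic Fluo-8 calcium fluorescence · Control set – DMSO vehicle as 0%, PEA at EC100 as 100% · Repeats – single well for each compound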
OXTR potentiator = potentiators of human oxytocin receptor; P30559; CHO-OTR cells, Fluo-8 calcium fluorescence, potentiator mode; 0% = oxytocin EC15, 100% = EC100; activation, % at 3 µM; 320,000 compounds, 0.061% hits; AID 2445;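 active = activation above that plate's cutoff, the mean activation of tested compounds plus 3 SD, cut at about 6.6% in these data, passing the limit was not always enough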;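 note: 100% uses oxytocin at 75 nM as the full agonist control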
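test system = CHO-OTR cells, human receptor | compound = single-point 3.0 µM | schedule = 6 min compound pre-incubation at room temperature, 100 s kinetic read | signal = Fluo-8 no-wash calcium dye fluorescence, excitation 470-495 nm, emission 515-575 nm | repeats = single well per compound, singlicate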
V1R ag counter = counter-screen for oxytocin receptor agonists: human V1a receptor agonists; P37288; CHO-V1R cells, Fluo-8 calcium fluorescence, agonist mode; 0% DMSO, 100% 3 nM vasopressin; activation, % at 3 µM; 320,000 compounds, 0.25% hits; AID 2797;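 active = activation above the mean activation of all tested compounds plus 3 SD, per screening run, cut at about 20% in these data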;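 note: signal is peak over basal fluorescence ratio across a 100 second FLIPR read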
* = called active by the depositor; / = no result given.

SMILES	TAAR1 antagonist	OXTR ag	TAAR1 ag	OXTR potentiator	V1R ag counter
NC(=O)c1ncn([C@@H]2O[C@H](CNCc3cc(Br)ccc3OCc3ccccc3)[C@@H](O)[C@H]2O)n1	-38	/	4	/	/
O=C(Nc1ccccc1)Nc1cc([N+](=O)[O-])ccc1F	3	7	41*	-12	7
O=C1C(Cl)=C(Nc2ccc3cn[nH]c3c2)C(=O)c2ccccc21	62*	-2	-4	-23	-2
COC(=O)[C@]12CCCCC=C1N(Cc1ccc3c(c1)OCO3)C(=O)[C@H](CC(=O)NCCc1ccccc1OC)C2	34	/	31	/	/
COc1ccc(CN(C(=O)CSc2nnc(-c3c[nH]c4ccccc34)o2)c2ccc(F)cc2)cc1OC	82*	2	26	-15	2
Oc1ccc(/C=N/Nc2ccnc3cc(Cl)ccc23)c(O)c1	-24	3	44*	0	3
Cc1cc(=O)[nH]c(SCC(=O)/C=C2\N(C)c3ccccc3C2(C)C)n1	30	23*	13	-16	7
CN(C)c1ccc(NC2=C(Cl)C(=O)c3ccccc3C2=O)cc1	66*	-3	3	-13	-2
CN(CC(=O)Nc1ccc(F)cc1)C(=O)c1cc(-c2ccco2)nc2ccccc12	39	-1	11	-2	0
CC(C)(C)OC(=O)C[C@H]1C/C=C\C[C@H](CC(=O)N[C@H](CO)Cc2ccccc2)C(=O)N[C@H](Cc2ccccc2)COC1=O	26	0	7	-1	0
CC(=O)Nc1cccc(NC(=O)c2ccc3c(c2)CCN3S(=O)(=O)c2ccccc2)c1	50*	2	5	-3	8
O=C(NCCc1ccccc1)c1cccc(NC(=O)C2CC2)c1	10	/	0	/	/
CCc1nc(SCCO)c2oc3ccccc3c2n1	-12	-1	3	-9	1
COc1cccc(OC)c1C(=O)NC(=S)Nc1cc(-c2nc3ccccc3[nH]2)ccc1Cl	50*	0	11	-2	0
NC(=O)c1ccsc1NC(=O)COC(=O)COc1ccccc1[N+](=O)[O-]	46	15	17	-13	11
O=C(COC(=O)c1ccc(O)cc1)Nc1cc(C(F)(F)F)ccc1Cl	4	10	38*	-9	9
ClC(=C\c1ccccc1)/C=N/N1CCN(c2ccccn2)CC1	24	-1	9	-6	0
O=C1/C(=C\c2ccc([N+](=O)[O-])cc2)CCc2ccccc21	-29	-1	0	-6	0
O=C1N[C@@H](Cc2ccccc2)COC(=O)[C@H](Cc2ccc(F)cc2)CC/C=C/C[C@@H]1CC(=O)N(CCO)Cc1ccccc1	17	0	3	-7	0
COc1ccc(NC(=O)c2cc(-c3ccc(F)cc3OC(C)C)n[nH]2)cn1	42	/	4	/	/
N#CCCN(NC(=O)OCc1ccccc1)C(=O)OCc1ccccc1	-17	/	2	/	/
COc1ccc(C(=O)CSc2nnc(CN3CCCCC3)n2-c2ccc(Cl)cc2)cc1OC	7	17	44*	-18	15
COc1cccc(CN2CCN(Cc3cccn3-c3cccnc3)CC2CCO)c1 (stereo not drawn)	8	-1	6	5	-1
CCC(=O)N/N=C/c1ccc(-c2ccc([N+](=O)[O-])cc2)o1	-1	0	0	-7	0
COc1cc(C2c3[nH]c4ccccc4c3C[C@@H]3C(=O)N(Cc4ccco4)CC(=O)N23)cc(OC)c1OC (stereo partly drawn)	53*	8	30	-13	11
SMILES	TAAR1 antagonist	OXTR ag	TAAR1 ag	OXTR potentiator	V1R ag counter
CCc1ccc(N2C=C(C(=O)OC)C(c3ccc(OC)cc3)C(C#N)=C2N)cc1 (stereo not drawn)	59*	/	-1	/	/
O=C(Nc1ccccc1NC(=O)c1ccco1)c1ccccc1	6	0	-1	5	0
Clc1ccc(C(Cn2ccnc2)OCc2c(Cl)cccc2Cl)c(Cl)c1 (stereo not drawn)	51*	-3	11	-20	-1
COC(=O)C1=C[C@@H](C(=O)OC)C2C3=C(C(=O)C24CCCCC4)[C@H](C)n2c(=O)n(-c4ccccc4)c(=O)n2[C@@H]3C1 (stereo partly drawn)	52*	0	12	3	0
Cc1ccccc1N1C(=O)c2ccccc2N2C(=O)c3ccccc3C12 (stereo not drawn)	-11	-2	-1	-3	0
CC(C)Oc1ccc(F)cc1-c1cc(C(=O)NCc2ccc(C(F)(F)F)cc2)[nH]n1	54*	/	2	/	/
Cn1cc(-c2coc3c(C(=O)Nc4ccccc4)cccc23)cn1	16	/	5	/	/
CCOC(=O)c1c(C)[nH]c(C(=O)OC(C)C(=O)NC2CCCCC2C)c1C (stereo not drawn)	-1	0	2	-5	0
NC(Cc1ccccc1)c1csc(Nc2ccc(C(F)(F)F)cn2)n1 (stereo not drawn)	20	/	41*	/	/
Cc1c(OC(C)C(=O)NCC2CCC(C(=O)O)CC2)ccc2c(-c3ccccc3)cc(=O)oc12 (stereo not drawn)	22	0	0	-5	1
CCCc1nc2sc3ccccc3c(=O)c2c(=O)n1Cc1ccco1	1	/	68*	/	/
CCOC(=O)c1c(C)[nH]c(C)c1C(=O)CSc1nc2ccccc2n1CC	49*	1	15	-7	1
COc1ccc(CCn2c(C)cc(C(=O)COC(=O)c3ccc(O)cc3O)c2C)cc1	65*	/	10	/	/
CC(C)(C)[C@H]1COC(=O)[C@H](NC(=O)OCC2c3ccccc3-c3ccccc32)C/C=C\C[C@@H](CC(=O)N(CCO)Cc2ccccc2)C(=O)N1	51*	0	19	-8	1
C/C(=N\NC(=O)c1ccc(N/N=C(\C)c2ccc(O)cc2)cc1)c1ccc(O)cc1	56*	0	4	-3	-1
COc1ccc(-c2nn(-c3ccccc3)cc2C=O)cc1[N+](=O)[O-]	49*	-2	6	-6	-1
